Assay results published in ChEMBL document CHEMBL1629696, “Identification of a novel transposon (Tn6072) and a truncated staphylococcal cassette chromosome mec element in methicillin-resistant Staphylococcus aureus ST239” (2010).
Converted amounts (≈) assume the structure as drawn.

Legend:
Type in all cases: functional
[1] = system: Staphylococcus aureus; test: Antimicrobial activity against methicillin-resistant Staphylococcus aureus 16671 by broth dilution method
Summary of the method: (§1)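 Oxacillin MIC by broth dilution per CLSI guidelines, on clinical MRSA isolates collected March 2004–June 2005 at a county hospital in Braşov, Romania. Bacterial suspensions were incubated 24 h at 37°C and growth was read as OD600. S. aureus MRSA252 and MSSA476 served as positive and negative controls.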

[2] = system: Staphylococcus aureus; test: Antimicrobial activity against methicillin-resistant Staphylococcus aureus 16653 by broth dilution method; summary of the method: as §1
[3] = system: Staphylococcus aureus; test: Antimicrobial activity against methicillin-resistant Staphylococcus aureus 16680 by broth dilution method; summary of the method: as §1
[4] = system: Staphylococcus aureus; test: Antimicrobial activity against methicillin-resistant Staphylococcus aureus 16678 by broth dilution method; summary of the method: as §1
[5] = system: Staphylococcus aureus; test: Antimicrobial activity against methicillin-resistant Staphylococcus aureus 16704 by broth dilution method; summary of the method: as §1
[6] = system: Staphylococcus aureus; test: Antimicrobial activity against methicillin-resistant Staphylococcus aureus 16652 by broth dilution method; summary of the method: as §1
[7] = system: Staphylococcus aureus; test: Antimicrobial activity against methicillin-resistant Staphylococcus aureus 16691 by broth dilution method; summary of the method: as §1
[8] = system: Staphylococcus aureus; test: Antimicrobial activity against methicillin-resistant Staphylococcus aureus 16646 by broth dilution method; summary of the method: as §1
[9] = system: Staphylococcus aureus; test: Antimicrobial activity against methicillin-resistant Staphylococcus aureus 16666 by broth dilution method; summary of the method: as §1
[10] = system: Staphylococcus aureus; test: Antimicrobial activity against methicillin-resistant Staphylococcus aureus 16674 by broth dilution method; summary of the method: as §1
[11] = system: Staphylococcus aureus; test: Antimicrobial activity against methicillin-resistant Staphylococcus aureus 16645 by broth dilution method; summary of the method: as §1
[12] = system: Staphylococcus aureus; test: Antimicrobial activity against methicillin-resistant Staphylococcus aureus 16699 by broth dilution method; summary of the method: as §1
[13] = system: Staphylococcus aureus; test: Antimicrobial activity against methicillin-resistant Staphylococcus aureus 85/2082 by broth dilution method
[14] = system: Staphylococcus aureus; test: Antimicrobial activity against methicillin-resistant Staphylococcus aureus 16683 by broth dilution method; summary of the method: as §1
[15] = system: Staphylococcus aureus; test: Antimicrobial activity against methicillin-resistant Staphylococcus aureus 16687 by broth dilution method; summary of the method: as §1
[16] = system: Staphylococcus aureus; test: Antimicrobial activity against methicillin-resistant Staphylococcus aureus 16695 by broth dilution method; summary of the method: as §1
[17] = system: Staphylococcus aureus; test: Antimicrobial activity against methicillin-resistant Staphylococcus aureus 16658 by broth dilution method; summary of the method: as §1
[18] = system: Staphylococcus aureus; test: Antimicrobial activity against methicillin-resistant Staphylococcus aureus 16679 by broth dilution method; summary of the method: as §1
[19] = system: Staphylococcus aureus; test: Antimicrobial activity against methicillin-resistant Staphylococcus aureus 16692 by broth dilution method; summary of the method: as §1
[20] = system: Staphylococcus aureus; test: Antimicrobial activity against methicillin-resistant Staphylococcus aureus 16686 by broth dilution method; summary of the method: as §1
[21] = system: Staphylococcus aureus; test: Antimicrobial activity against methicillin-resistant Staphylococcus aureus 16684 by broth dilution method; summary of the method: as §1
[22] = system: Staphylococcus aureus; test: Antimicrobial activity against methicillin-resistant Staphylococcus aureus 16656 by broth dilution method; summary of the method: as §1
[23] = system: Staphylococcus aureus; test: Antimicrobial activity against methicillin-resistant Staphylococcus aureus 16651 by broth dilution method; summary of the method: as §1
[24] = system: Staphylococcus aureus; test: Antimicrobial activity against methicillin-resistant Staphylococcus aureus 16670 by broth dilution method; summary of the method: as §1
[25] = system: Staphylococcus aureus; test: Antimicrobial activity against methicillin-resistant Staphylococcus aureus 16689 by broth dilution method; summary of the method: as §1
[26] = system: Staphylococcus aureus; test: Antimicrobial activity against methicillin-resistant Staphylococcus aureus 16708 by broth dilution method; summary of the method: as §1
[27] = system: Staphylococcus aureus; test: Antimicrobial activity against methicillin-resistant Staphylococcus aureus 16698 by broth dilution method; summary of the method: as §1
[28] = system: Staphylococcus aureus; test: Antimicrobial activity against methicillin-resistant Staphylococcus aureus 16702 by broth dilution method; summary of the method: as §1
[29] = system: Staphylococcus aureus; test: Antimicrobial activity against methicillin-resistant Staphylococcus aureus 16696 by broth dilution method; summary of the method: as §1
[30] = system: Staphylococcus aureus; test: Antimicrobial activity against methicillin-resistant Staphylococcus aureus 16672 by broth dilution method; summary of the method: as §1
[31] = system: Staphylococcus aureus; test: Antimicrobial activity against methicillin-resistant Staphylococcus aureus 16688 by broth dilution method; summary of the method: as §1
[32] = system: Staphylococcus aureus; test: Antimicrobial activity against methicillin-resistant Staphylococcus aureus 16677 by broth dilution method; summary of the method: as §1
[33] = system: Staphylococcus aureus; test: Antimicrobial activity against methicillin-resistant Staphylococcus aureus 16676 by broth dilution method; summary of the method: as §1
[34] = system: Staphylococcus aureus; test: Antimicrobial activity against methicillin-resistant Staphylococcus aureus HDG2 by broth dilution method
[35] = system: Staphylococcus aureus; test: Antimicrobial activity against methicillin-resistant Staphylococcus aureus 16703 by broth dilution method; summary of the method: as §1
[36] = system: Staphylococcus aureus; test: Antimicrobial activity against methicillin-resistant Staphylococcus aureus 16700 by broth dilution method; summary of the method: as §1

**Q.** What does the source list for `Cc1onc(-c2ccccc2)c1C(=O)N[C@@H]1C(=O)N2[C@@H]1SC(C)(C)[C@@H]2C(=O)O` [OXACILLIN]?
**A.** MIC [1]: 512 µg/mL (≈ 1280 µM); MIC [2]: 512 µg/mL (≈ 1280 µM); MIC [3]: 512 µg/mL (≈ 1280 µM); MIC [4]: 256 µg/mL (≈ 638 µM); MIC [5]: 512 µg/mL (≈ 1280 µM); MIC [6]: 512 µg/mL (≈ 1280 µM); MIC [7]: 256 µg/mL (≈ 638 µM); MIC [8]: 512 µg/mL (≈ 1280 µM); MIC [9]: 256 µg/mL (≈ 638 µM); MIC [10]: 256 µg/mL (≈ 638 µM); MIC [11]: > 512 µg/mL; MIC [12]: 256 µg/mL (≈ 638 µM); MIC [13]: 16 µg/mL (≈ 39.9 µM); MIC [14]: 256 µg/mL (≈ 638 µM); MIC [15]: 512 µg/mL (≈ 1280 µM); MIC [16]: 512 µg/mL (≈ 1280 µM); MIC [17]: 256 µg/mL (≈ 638 µM); MIC [18]: 512 µg/mL (≈ 1280 µM); MIC [19]: 256 µg/mL (≈ 638 µM); MIC [20]: 512 µg/mL (≈ 1280 µM); MIC [21]: 256 µg/mL (≈ 638 µM); MIC [22]: 512 µg/mL (≈ 1280 µM); MIC [23]: 512 µg/mL (≈ 1280 µM); MIC [24]: 512 µg/mL (≈ 1280 µM); MIC [25]: 512 µg/mL (≈ 1280 µM); MIC [26]: 256 µg/mL (≈ 638 µM); MIC [27]: 512 µg/mL (≈ 1280 µM); MIC [28]: 512 µg/mL (≈ 1280 µM); MIC [29]: 512 µg/mL (≈ 1280 µM); MIC [30]: 8 µg/mL (≈ 19.9 µM); MIC [31]: 512 µg/mL (≈ 1280 µM); MIC [32]: 256 µg/mL (≈ 638 µM); MIC [33]: 512 µg/mL (≈ 1280 µM); MIC [34]: 64 µg/mL (≈ 159 µM); MIC [35]: 256 µg/mL (≈ 638 µM); MIC [36]: 512 µg/mL (≈ 1280 µM)
